Results as given in article PMC6146385 (Acta Pharmaceutica Sinica. B, 2018).

What was measured:
[1] = target: T1, AB sulfation in HLC (SULT2A1) (Homo sapiens, UniProt Q06520); assay: Chemical inhibition of AB sulfation in HLC; format: biochemical; conditions: for inhibition of AB sulfation / residual activity of AB sulfation: HLC, Fig. 2A
T1 sequence (Q06520 1-285): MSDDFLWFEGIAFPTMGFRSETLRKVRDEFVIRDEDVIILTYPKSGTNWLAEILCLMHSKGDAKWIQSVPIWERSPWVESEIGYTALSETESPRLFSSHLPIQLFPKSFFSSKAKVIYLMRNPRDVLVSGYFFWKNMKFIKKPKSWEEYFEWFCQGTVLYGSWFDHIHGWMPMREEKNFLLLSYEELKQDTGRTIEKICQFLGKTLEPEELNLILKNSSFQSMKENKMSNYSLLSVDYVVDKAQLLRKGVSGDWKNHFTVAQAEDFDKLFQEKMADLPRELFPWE

SULT2A1 [2] = target: T2, SULT2A1 (Homo sapiens, UniProt Q06520); assay: Inhibition of AB sulfation in rhSULT2A1; format: biochemical
T2 sequence (Q06520 1-285): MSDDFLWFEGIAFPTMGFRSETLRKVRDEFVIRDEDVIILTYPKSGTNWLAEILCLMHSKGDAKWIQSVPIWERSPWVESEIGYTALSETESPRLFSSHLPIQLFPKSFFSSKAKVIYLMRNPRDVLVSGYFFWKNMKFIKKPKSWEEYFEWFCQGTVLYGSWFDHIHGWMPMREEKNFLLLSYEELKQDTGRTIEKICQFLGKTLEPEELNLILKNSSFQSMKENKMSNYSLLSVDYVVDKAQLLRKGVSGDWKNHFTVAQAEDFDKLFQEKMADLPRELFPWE

SULT2A1 (sulfation) = assay: Sulfation kinetics and rate in pooled human liver cytosols; format: in vitro ADME; conditions: human, pooled human liver cytosols (HLC), pH 7.4, Km, sulfation by HLC
Method in brief: (§1)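 Substrate-concentration series with pooled mixed-gender human liver cytosol or recombinant human SULTs. Buffer is 50 mmol/L potassium phosphate, pH 7.4, with DTT 8 mmol/L, MgCl2 5 mmol/L and PAPS 4 mmol/L, at 37 °C and within linear formation conditions. Sulfate is quantified by LC–MS/MS. Eadie–Hofstee plots choose the Michaelis–Menten or substrate-inhibition fit. Km, Vmax (and Ksi) come from nonlinear regression. Duplicates in three independent experiments.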

[3] = test system: pooled human liver cytosols (HLC); assay: as above; format: in vitro ADME
Method in brief: as §1

[4] = as above; format: in vitro ADME; conditions: human, pooled human liver cytosols (HLC), pH 7.4
Method in brief: as §1

[5] = target: T3, AB sulfation in cytosol of human kidney, small intestine and brain (Homo sapiens, UniProt Q06520); assay: Inhibition of AB sulfation in cytosol of human kidney, small intestine and brain; format: biochemical; conditions: Fig. S5
T3 sequence (Q06520 1-285): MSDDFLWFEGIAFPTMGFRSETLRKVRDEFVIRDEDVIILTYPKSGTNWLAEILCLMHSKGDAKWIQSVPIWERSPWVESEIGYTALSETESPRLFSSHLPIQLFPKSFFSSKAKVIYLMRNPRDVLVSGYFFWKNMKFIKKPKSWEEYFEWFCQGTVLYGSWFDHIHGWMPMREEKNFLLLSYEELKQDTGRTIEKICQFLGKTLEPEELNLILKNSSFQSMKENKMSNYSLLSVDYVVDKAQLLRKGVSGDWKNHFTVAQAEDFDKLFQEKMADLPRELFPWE

SULT1E1 = target: T4, SULT1E1 (Homo sapiens, UniProt P49888); assay: DHEA sulfation kinetics by recombinant SULT1E1; format: in vitro ADME
T4 sequence (P49888 1-294): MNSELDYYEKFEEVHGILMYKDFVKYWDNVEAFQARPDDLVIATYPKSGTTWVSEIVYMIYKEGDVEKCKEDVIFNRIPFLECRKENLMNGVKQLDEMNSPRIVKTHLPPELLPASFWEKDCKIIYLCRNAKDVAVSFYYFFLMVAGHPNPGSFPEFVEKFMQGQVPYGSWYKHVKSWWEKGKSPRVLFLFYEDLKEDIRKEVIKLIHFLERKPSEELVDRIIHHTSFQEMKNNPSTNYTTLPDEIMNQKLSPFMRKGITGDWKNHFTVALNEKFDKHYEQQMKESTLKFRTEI

SULT2A1 [6] = target: T2, SULT2A1; assay: Sulfation of AB, DHEA and bufadienolides by recombinant human SULT2A1; format: in vitro ADME
[7] = substrate: C[C@]12CC[C@H](O)CC1=CC[C@@H]1[C@@H]2CC[C@]2(C)C(=O)CC[C@@H]12; assay: as above; format: in vitro ADME; conditions: other: sulfation by SULT2A1; pH 7.4; 37.0 °C
[8] = substrate: C[C@]12CC[C@H](O)CC1=CC[C@@H]1[C@@H]2CC[C@]2(C)C(=O)CC[C@@H]12; assay: DHEA sulfation kinetics by recombinant SULT1E1; format: in vitro ADME, human; conditions: other: sulfation by SULT1E1; pH 7.4; 37.0 °C

O=[N+]([O-])c1cc(Cl)c(O)c(Cl)c1 [DCNP, 2,6-dichloro-p-nitrophenol]
inhibition of AB sulfation [1]: less than 20%

C[C@]12CC[C@H](O)CC1=CC[C@@H]1[C@@H]2CC[C@]2(C)C(=O)CC[C@@H]12 [DHEA, dehydroepiandrosterone]
IC50 (SULT2A1 [2]): 1640 nM
Km (SULT2A1 (sulfation)): 1.08 ± 0.17 µM
kinetic model of sulfation ([3]; HLC, Eadie–Hofstee plot): substrate inhibition kinetic model
Ksi ([3]; sulfation by HLC): 17.2 ± 2.9 µmol/L
Vm ([3]; sulfation by HLC): 0.052 ± 0.004 nmol/min/mg
microsomal CLint [4]: 48.2 µL/min/mg
IC50 [1]: 1880 nM
residual activity of AB sulfation [1]: less than 10%
inhibitory effect toward AB sulfation in different organs [5]: strong inhibitory effect
CLint of SULT1E1-mediated sulfation, fold higher than for SULT2A1 (SULT1E1; SULT1E1 vs SULT2A1): 1.5 fold
Km of SULT1E1-mediated sulfation, fold lower than for SULT2A1 (SULT1E1; SULT1E1 vs SULT2A1): 7.2 fold
microsomal CLint (SULT1E1; human, recombinant human SULT1E1 (rhSULT1E1), pH 7.4): 4260 µL/min/mg
kinetic model of sulfation (SULT1E1; rhSULT1E1): substrate inhibition kinetic model
Ksi (SULT1E1; sulfation by SULT1E1): 2.9 ± 1.2 µmol/L
microsomal CLint (SULT2A1 [6]; human, recombinant human SULT2A1 (rhSULT2A1), pH 7.4): 2940 µL/min/mg
kinetic model of sulfation (SULT2A1 [6]; rhSULT2A1, Eadie–Hofstee plot): substrate inhibition kinetic model
Ksi (SULT2A1 [6]; sulfation by SULT2A1): 2.2 ± 0.9 µmol/L

C[C@]12CC[C@@H]3c4ccc(O)cc4CC[C@H]3[C@@H]1CCC2=O [estrone]
inhibition of AB sulfation [1]: less than 20%

Cc1cccc(Nc2ccccc2C(=O)O)c1C [MFC, mefenamic acid]
inhibition of AB sulfation [1]: less than 20%

CC(C)Cc1ccc(C(C)C(=O)O)cc1 (centres unmarked) [ibuprofen]
inhibition of AB sulfation [1]: less than 20%

CC1(C)[C@@H](O)CC[C@]2(C)[C@H]3C(=O)C=C4[C@@H]5C[C@@](C)(C(=O)O)CC[C@]5(C)CC[C@@]4(C)[C@]3(C)CC[C@@H]12 [GA, glycyrrhetinic acid]
residual activity of AB sulfation [1]: less than 10%
inhibitory effect toward AB sulfation in different organs [5]: strong inhibitory effect

CS(=O)(=O)Nc1ccc([N+](=O)[O-])cc1Oc1ccccc1 [nimesulide]
inhibition of AB sulfation [1]: less than 20%

C[C@]12CC[C@H](O)C[C@H]1CC[C@@H]1[C@@H]2CC[C@]2(C)[C@@H](c3ccc(=O)oc3)C[C@H]3O[C@]132 [RB, resibufogenin]
sulfation rates by SULT2A1 compared with other bufadienolides (SULT2A1 [6]; 1, 10 and 100 µmol/L, 0.1 mg/mL protein, 60 min, Fig. S1B): higher than those of other bufadienolides
trend of sulfation rate with increasing substrate concentration (SULT2A1 [6]; up to 100 µmol/L, SULT2A1): decreasing trend

B1: rhSULT2A1 (Homo sapiens) (protein)
chain: MSDDFLWFEGIAFPTMGFRSETLRKVRDEFVIRDEDVIILTYPKSGTNWLAEILCLMHSKGDAKWIQSVPIWERSPWVESEIGYTALSETESPRLFSSHLPIQLFPKSFFSSKAKVIYLMRNPRDVLVSGYFFWKNMKFIKKPKSWEEYFEWFCQGTVLYGSWFDHIHGWMPMREEKNFLLLSYEELKQDTGRTIEKICQFLGKTLEPEELNLILKNSSFQSMKENKMSNYSLLSVDYVVDKAQLLRKGVSGDWKNHFTVAQAEDFDKLFQEKMADLPRELFPWE
Km [7]: 2.48 ± 1.15 µM
Vmax [7]: 0.0073 µmol/min/mg
Vmax/Km [7]: 2940 µL/min/mg

B2: rhSULT1E1 (Homo sapiens) (protein)
chain: MNSELDYYEKFEEVHGILMYKDFVKYWDNVEAFQARPDDLVIATYPKSGTTWVSEIVYMIYKEGDVEKCKEDVIFNRIPFLECRKENLMNGVKQLDEMNSPRIVKTHLPPELLPASFWEKDCKIIYLCRNAKDVAVSFYYFFLMVAGHPNPGSFPEFVEKFMQGQVPYGSWYKHVKSWWEKGKSPRVLFLFYEDLKEDIRKEVIKLIHFLERKPSEELVDRIIHHTSFQEMKNNPSTNYTTLPDEIMNQKLSPFMRKGITGDWKNHFTVALNEKFDKHYEQQMKESTLKFRTEI
Km [8]: 0.34 ± 0.13 µM
Vmax [8]: 0.00145 µmol/min/mg
Vmax/Km [8]: 4260 µL/min/mg
